Measurements reported in ChEMBL document CHEMBL5230174, “Synthesis and properties of the kojic acid dimer and its potential for the treatment of Alzheimer's disease” (RSC Med Chem, 2023).
The source made the active and inactive calls. No cut-off for these calls is given here.

Legend:
BV-2 [1] = assay: Antioxidant activity in mouse BV-2 cells assessed as reduction in H2O2-induced intracellular ROS accumulation by measuring intracellular ROS level at 125 uM pretreated for 24 hrs followed by H2O2 challenge for 12 hrs by DCFH-DA staining based flow cytometry (reference value: 40.7%); format: functional; set-up: scale not given: the % may be the effect or the level left; conditions: time 36 hrs
H9c2 [2] = assay: Antioxidant activity in rat H9c2 cells assessed as reduction in H2O2-induced ROS burst by measuring increase in SOD activity at 125 to 500 uM treated with compound prior to H2O2 challenge; format: functional, cell-based; conditions: dose 125-500 µM
[3] = Metal chelating activity assessed as compound-Mn2+ complex formation by measuring optical responses at 100 uM in presence of Mn(CH3COO)2 by UV-Vis spectroscopy
Method in brief: (§1)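 Compound held at 100 μM in HEPES buffer (pH 7.4). The metal salt (CuSO4, ZnCl2, FeCl2, FeCl3·7H2O, AlCl3, Mn(CH3COO)2, MgSO4, NaCl, KCl or CaCl2) was added at one equivalent, and the UV-vis absorption spectrum was recorded from 200 to 800 nm.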

[4] = Metal chelating activity assessed as compound-Fe2+ complex formation at stoichiometric ratio of 1:1 at 100 uM in presence of FeCl2 by UV-Vis spectroscopy
BV-2 [5] = assay: Antioxidant activity in mouse BV-2 cells assessed as reduction in H2O2-induced intracellular ROS accumulation at 125 to 500 uM pretreated for 24 hrs followed by H2O2 challenge for 12 hrs by DCFH-DA staining based inverted fluorescence microscopy; format: functional, cell-based; conditions: dose 125-500 µM, time 36.0 hrs
Method in brief: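 BV-2 cells (2 × 10^5/well) are pretreated with compound for 24 h, then given 1000 μM H2O2 for 12 h. They are loaded with 10 μM DCFH-DA in serum-free medium for 30 min at 37 °C and washed three times with PBS.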

[6] = Metal chelating activity assessed as compound-K+ complex formation by measuring optical responses at 100 uM in presence of KCl by UV-Vis spectroscopy; method in brief: as §1
[7] = Metal chelating activity assessed as compound-Al3+ complex formation by measuring optical responses at 100 uM in presence of AlCl3 by UV-Vis spectroscopy; method in brief: as §1
BV-2 [8] = assay: Antioxidant activity in mouse BV-2 cells assessed as reduction in H2O2-induced intracellular ROS accumulation by measuring intracellular ROS level at 500 uM pretreated for 24 hrs followed by H2O2 challenge for 12 hrs by DCFH-DA staining based flow cytometry (reference value: 40.7%); format: functional; set-up: scale not given: the % may be the effect or the level left; conditions: time 36 hrs
[9] = Metal chelating activity assessed as compound-Fe3+ complex formation by measuring optical responses at 100 uM in presence of FeCl3 by UV-Vis spectroscopy; method in brief: as §1
[10] = Cytotoxicity against mouse BV-2 cells assessed as reduction in cell viability incubated for 24 hrs by MTT assay; format: toxicity, cell-based
Method in brief: (§2)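 Cells grown with 10% FBS plus penicillin/streptomycin at 37 °C, 5% CO2 (SH-SY5Y in DMEM/F12; BV-2, HT-22, H9c2 in DMEM; L02 in RPMI 1640). Seeded 1 × 10^4 per well, 24 h, then compound in medium 24 h. MTT (5 mg/mL stock) added 4 h at 37 °C; formazan dissolved in DMSO, A490 read.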

[11] = Antioxidant activity assessed as ABTS radical scavenging activity at 50 uM incubated for 6 mins under dark condition by UV-Vis spectrophotometry; format: functional
Method in brief: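 ABTS radical cation is generated from 7 mM ABTS and 4.96 mM potassium persulfate, kept dark at room temperature for 16 h, and diluted to A734 0.70 ± 0.02. Samples are serially diluted in DMSO and mixed with working solution, then shaken 6 min at room temperature in the dark before reading A734. Scavenging rate (%) comes from triplicate wells; VC and KA are controls.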

[12] = Metal chelating activity assessed as compound-Fe2+ complex formation by measuring optical responses at 100 uM in presence of FeCl2 by UV-Vis spectroscopy; method in brief: as §1
[13] = molecular target: Amyloid-beta precursor protein (Homo sapiens) (UniProt P05067); assay: Inhibition of HFIP-pretreated human amyloid beta (1 to 42) aggregation at 50 uM incubated for 24 hrs under dark condition by Thioflavin T dye based fluorometric analysis
Chain of Amyloid-beta precursor protein (Homo sapiens) (P05067 whole entry): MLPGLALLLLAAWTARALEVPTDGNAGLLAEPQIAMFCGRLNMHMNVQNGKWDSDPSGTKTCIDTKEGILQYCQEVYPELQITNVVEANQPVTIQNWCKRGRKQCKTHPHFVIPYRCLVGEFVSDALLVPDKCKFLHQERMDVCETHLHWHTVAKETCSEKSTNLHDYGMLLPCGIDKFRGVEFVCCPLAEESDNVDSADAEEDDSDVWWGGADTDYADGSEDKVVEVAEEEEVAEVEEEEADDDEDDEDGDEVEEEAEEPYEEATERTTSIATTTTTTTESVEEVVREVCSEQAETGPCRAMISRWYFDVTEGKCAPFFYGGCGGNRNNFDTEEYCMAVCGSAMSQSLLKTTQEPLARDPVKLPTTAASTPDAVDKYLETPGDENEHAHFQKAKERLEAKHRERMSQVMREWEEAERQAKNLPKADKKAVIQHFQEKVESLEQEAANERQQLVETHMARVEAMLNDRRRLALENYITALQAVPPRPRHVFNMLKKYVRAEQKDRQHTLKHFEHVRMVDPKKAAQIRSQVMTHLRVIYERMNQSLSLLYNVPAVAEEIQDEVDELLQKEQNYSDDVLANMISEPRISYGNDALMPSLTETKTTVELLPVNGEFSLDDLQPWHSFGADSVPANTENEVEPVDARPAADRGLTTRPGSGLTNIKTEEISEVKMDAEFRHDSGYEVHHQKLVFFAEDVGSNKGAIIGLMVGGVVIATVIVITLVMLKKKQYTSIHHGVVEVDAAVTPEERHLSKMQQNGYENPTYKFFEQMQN
Method in brief: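 HFIP-pretreated human Aβ1–42 dissolved at 1000 μM in 1% NH4OH, sonicated 1 h cold, stored −20 °C, diluted in PBS pH 7.4. Aβ (25 μM final) incubated with compound (50 μM final) or PBS 24 h at 37 °C in dark. Aliquot mixed with 5 μM ThT in Gly-NaOH pH 8.5, shaken 5 min; fluorescence ex 450/em 490 nm. Inhibition = 1 − Fs/F0, background ThT subtracted; three independent experiments.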

[14] = Antioxidant activity assessed as DPPH radical scavenging activity at 100 uM incubated for 30 mins under dark condition by UV-Vis spectrophotometry; format: functional
Method in brief: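 Compound dilutions made in DMSO. 100 μM DPPH in ethanol mixed 9:1 with sample, shaken 30 min in dark at room temperature; absorbance read at 517 nm on plate reader. Scavenging rate calculated from absorbance; triplicate wells, three parallel measurements, three independent experiments.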

[15] = Metal chelating activity assessed as compound-Na+ complex formation by measuring optical responses at 100 uM in presence of NaCl by UV-Vis spectroscopy; method in brief: as §1
[16] = Metal chelating activity assessed as compound-Cu2+ complex formation by measuring decrease in absorption band intensity at 370 nm at 100 uM in presence of CuSO4 by UV-Vis spectroscopy
Method in brief: (§3)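 Compound held at 100 μM in HEPES buffer (pH 7.4) and titrated with Cu2+ at 12.5–200 μM (nine levels). UV-vis spectra were followed at 370 and 475 nm. Stoichiometry was taken from a plot of absorbance at 475 nm against the Cu2+:compound ratio.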

H9c2 [17] = assay: Antioxidant activity in rat H9c2 cells assessed as reduction in H2O2-induced intracellular ROS accumulation at 125 to 500 uM pretreated for 24 hrs followed by H2O2 challenge for 4 hrs by DCFH-DA staining based flow cytometry; format: functional, cell-based; conditions: dose 125-500 µM, time 28.0 hrs
[18] = Metal chelating activity assessed as compound-Cu2+ complex formation by measuring optical responses at 100 uM in presence of CuSO4 by UV-Vis spectroscopy; method in brief: as §1
[19] = Cytotoxicity against human SH-SY5Y cells assessed as reduction in cell viability incubated for 24 hrs by MTT assay; format: toxicity, cell-based; method in brief: as §2
H9c2 [20] = assay: Antioxidant activity in rat H9c2 cells assessed as reduction in H2O2-induced intracellular ROS accumulation at 125 to 500 uM pretreated for 24 hrs followed by H2O2 challenge for 4 hrs by DCFH-DA staining based inverted fluorescence microscopy; format: functional, cell-based; conditions: dose 125-500 µM, time 28.0 hrs
SH-SY5Y = assay: Neuroprotective activity against H2O2-induced oxidative damage in human SH-SY5Y cells assessed as increase in cell viability at 500 uM pretreated for 24 hrs followed by H2O2 challenge for 2 hrs by MTT assay; format: functional, cell-based; conditions: time 26.0 hrs
Method in brief: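 SH-SY5Y cells are seeded at 1 × 10^4/well in DMEM/F12 with 10% FBS and grown 24 h. They are pretreated with compound for 24 h, then given 200 μM H2O2 for 2 h. MTT (5 mg/mL stock) is added for 4 h, formazan dissolved in DMSO, and A490 read. Viability is given as % of untreated control, mean ± SEM (n = 3).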

[21] = Metal chelating activity assessed as compound-Mg2+ complex formation by measuring optical responses at 100 uM in presence of MgSO4 by UV-Vis spectroscopy; method in brief: as §1
H9c2 [22] = assay: Neuroprotective activity against H2O2-induced oxidative damage in rat H9c2 cells assessed as increase in cell viability at 125 to 500 uM pretreated for 24 hrs followed by H2O2 challenge for 2 hrs by MTT assay; format: functional, cell-based; conditions: dose 125-500 µM, time 26.0 hrs
[23] = Cytotoxicity against mouse HT-22 cells assessed as reduction in cell viability incubated for 24 hrs by MTT assay; format: toxicity, cell-based; method in brief: as §2
[24] = Metal chelating activity assessed as compound-Cu2+ complex formation by measuring increase in absorption band intensity at 475 nm at 100 uM in presence of CuSO4 by UV-Vis spectroscopy; method in brief: as §3
[25] = Antioxidant activity assessed as ABTS radical scavenging activity at 100 uM incubated for 6 mins under dark condition by UV-Vis spectrophotometry; format: functional
Method in brief: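 Compound dilutions made in DMSO. ABTS (7 mM in water) reacted with 4.96 mM potassium persulfate, 16 h dark at room temperature; working solution adjusted to A734 0.70 ± 0.02. Working solution mixed with sample 9:1, shaken 6 min at room temperature in dark; A734 read on plate reader. Scavenging rate from absorbance; triplicate wells, three independent experiments.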

[26] = Cytotoxicity against human L02 cells assessed as reduction in cell viability incubated for 24 hrs by MTT assay; format: toxicity, cell-based; method in brief: as §2
[27] = Metal chelating activity assessed as compound-Ca2+ complex formation by measuring optical responses at 100 uM in presence of CaCl2 by UV-Vis spectroscopy; method in brief: as §1
[28] = Antioxidant activity assessed as ABTS radical scavenging activity at 100 uM incubated for 6 mins under dark condition by UV-Vis spectrophotometry relative to kojic acid; format: functional
Method in brief: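 Samples serially diluted in DMSO, tested at 400–6.25 μM. ABTS (7 mM, water) reacted with 4.96 mM potassium persulfate for 16 h in the dark at room temperature, then diluted to A734 of 0.70 ± 0.02. Working solution mixed 9:1 with sample and shaken 6 min in the dark at room temperature. Absorbance read at 734 nm; scavenging rate (%) is the mean of three independent experiments.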

[29] = Antioxidant activity assessed as DPPH radical scavenging activity at 100 uM incubated for 30 mins under dark condition by UV-Vis spectrophotometry relative to kojic acid; format: functional
Method in brief: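 Samples serially diluted in DMSO, tested at 400–6.25 μM. Mixed with 100 μM DPPH in ethanol at 9:1 reagent:sample and shaken 30 min in the dark at room temperature. Absorbance read at 517 nm. Scavenging rate (%) is the mean of three independent experiments, each run in triplicate wells.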

[30] = Metal chelating activity assessed as compound-Cu2+ complex formation at stoichiometric ratio of 1:1 at 100 uM in presence of CuSO4 by UV-Vis spectroscopy; method in brief: as §3
BV-2 [31] = assay: Antioxidant activity in mouse BV-2 cells assessed as reduction in H2O2-induced ROS burst by measuring increase in SOD activity at 125 to 500 uM treated with compound prior to H2O2 challenge; format: functional, cell-based; conditions: dose 125-500 µM
BV-2 [32] = assay: Antioxidant activity in mouse BV-2 cells assessed as reduction in H2O2-induced intracellular ROS accumulation by measuring intracellular ROS level at 250 uM pretreated for 24 hrs followed by H2O2 challenge for 12 hrs by DCFH-DA staining based flow cytometry (reference value: 40.7%); format: functional; set-up: scale not given: the % may be the effect or the level left; conditions: time 36 hrs
[33] = Cytotoxicity against rat H9c2 cells assessed as reduction in cell viability incubated for 24 hrs by MTT assay; format: toxicity, cell-based; method in brief: as §2
[34] = Induction of intracellular ROS accumulation in mouse BV-2 cells at 500 uM treated for 24 hrs by DCFH-DA staining based flow cytometry (reference value: 7.15%); format: toxicity, cell-based; conditions: bv-2, 24 h
[35] = Metal chelating activity assessed as compound-Zn2+ complex formation by measuring optical responses at 100 uM in presence of ZnCl2 by UV-Vis spectroscopy; method in brief: as §1

O=c1cc(CO)oc(-c2oc(CO)cc(=O)c2O)c1O
Activity (BV-2 [1]): 29.4% | Activity (H9c2 [2]): Active | Activity [3]: inactive | Activity [4]: Active | Activity (BV-2 [5]): Active | Activity [6]: inactive | Activity [7]: Active | Activity (BV-2 [8]): 21.6% | Activity [9]: Active | IC50 at 24 h [10]: > 500 µM | Activity [11]: 56% | Activity [12]: Active | inhibition [13]: 17% | Activity [14]: 50.3% | Activity [15]: inactive | Activity [16]: Active | Activity (H9c2 [17]): Active | Activity [18]: Active | IC50 at 24 h [19]: > 500 µM | Activity (H9c2 [20]): Active | Activity (SH-SY5Y): Active | Activity [21]: inactive | Activity (H9c2 [22]): Active | IC50 at 24 h [23]: > 500 µM | Activity [24]: Active | Activity [25]: 79.4% | IC50 at 24 h [26]: > 500 µM | Activity [27]: inactive | fold change (FC) [28]: 2 | fold change (FC) [29]: 2 | Activity [30]: Active | Activity (BV-2 [31]): Dose-Dependent Effect | Activity (BV-2 [32]): 24.8% | IC50 at 24 h [33]: > 500 µM | Activity [34]: 14% | Activity [35]: Active

O=c1cc(CO)occ1O [KOJIC ACID]
IC50 at 24 h [10]: > 500 µM | inhibition [13]: 14.6% | Activity [14]: 17.8% | IC50 at 24 h [19]: > 500 µM | IC50 at 24 h [23]: > 500 µM | Activity [25]: 46.8% | IC50 at 24 h [26]: > 500 µM | IC50 at 24 h [33]: > 500 µM

O=C1O[C@H]([C@@H](O)CO)C(O)=C1O
Activity [11]: 39.7%
